Screening results deposited in PubChem BioAssay by several laboratories.
Only some compounds are listed: those with a hit (about 9.4% of all), similar ones and a draw of the others.
Mdm2-MdmX inh – disrupts the human Mdm2-MdmX interaction | AID 485346 | SaOS-2 split-luciferase Mdm2/MdmX complementation, luminescence | 3% of 330,000 active | inhibition, % at 8 µM;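 active means inhibition of at least 50% at 8 µM in the primary screen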
Target sequence (O15151 whole entry, looked up): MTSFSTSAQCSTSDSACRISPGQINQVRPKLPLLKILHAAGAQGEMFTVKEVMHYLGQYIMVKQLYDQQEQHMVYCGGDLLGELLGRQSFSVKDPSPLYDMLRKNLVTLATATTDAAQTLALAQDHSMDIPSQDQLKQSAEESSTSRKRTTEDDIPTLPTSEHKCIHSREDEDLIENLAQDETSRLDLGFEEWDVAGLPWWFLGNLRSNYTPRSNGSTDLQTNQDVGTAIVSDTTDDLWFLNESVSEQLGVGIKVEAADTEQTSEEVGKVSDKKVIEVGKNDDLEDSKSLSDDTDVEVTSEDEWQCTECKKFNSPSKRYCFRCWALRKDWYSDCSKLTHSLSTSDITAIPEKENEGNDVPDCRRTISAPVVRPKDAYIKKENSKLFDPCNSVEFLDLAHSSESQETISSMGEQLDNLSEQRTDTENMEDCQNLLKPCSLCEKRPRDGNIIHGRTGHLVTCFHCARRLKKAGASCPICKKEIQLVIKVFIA
Target sequence (Q00987 whole entry, looked up): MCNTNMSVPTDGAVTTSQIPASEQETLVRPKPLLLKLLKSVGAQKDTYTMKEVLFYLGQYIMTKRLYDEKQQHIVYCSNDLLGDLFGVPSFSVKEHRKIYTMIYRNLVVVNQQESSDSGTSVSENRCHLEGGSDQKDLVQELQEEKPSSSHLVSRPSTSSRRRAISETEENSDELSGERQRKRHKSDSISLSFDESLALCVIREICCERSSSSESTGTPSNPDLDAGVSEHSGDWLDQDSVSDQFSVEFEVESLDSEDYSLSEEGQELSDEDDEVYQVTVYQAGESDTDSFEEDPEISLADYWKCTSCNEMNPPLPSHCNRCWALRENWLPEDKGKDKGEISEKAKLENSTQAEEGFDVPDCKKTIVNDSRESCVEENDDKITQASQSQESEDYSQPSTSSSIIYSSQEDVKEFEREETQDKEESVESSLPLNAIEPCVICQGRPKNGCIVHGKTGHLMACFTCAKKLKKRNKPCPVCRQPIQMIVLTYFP
T cruzi inh – T. cruzi replication inhibition. inhibition, % (test concentration not listed). T. cruzi beta-gal in NIH3T3, luminescence, 90 h. AID 1885. 1.4% of 300,000 active;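 active means mean inhibition across valid replicates above about 55%, limit read from the data; inconclusive means mean below that limit but half or more replicates reach it; inactive means mean below it, under half of replicates reach it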;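 further: signal also drops with host cell toxicity which is not excluded here; 0% = plate median of DMSO wells and 100% = zero luminescence signal; higher percent means less beta-gal luminescence so fewer parasites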
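System: NIH/3T3 fibroblasts plus reporter T. cruzi. Medium: DMEM plus 2% FBS. Probe or stimulus: 5000 reporter trypomastigotes per well. Compound: single 50 nL compound addition per well in DMSO. Incubation: co-culture of at least 90 h after 3 h attachment. Detection: GalScreen β-gal luminescence, detergent lysis, 60 min. Evaluation: parasite load inhibition, %.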
SKKanGAS inh – blocks kanamycin growth of S. pyogenes SKKanGAS strain; 1.3% of 300,000 active; BacTiter-Glo, 6 h; inhibition, % at 7.5 µM;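 active means mean replicate score, as percent of positive control median, at least 50; inconclusive means mean below 50 but one replicate at or above 50; inactive means mean and every replicate below 50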;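 further: strain carries kanamycin resistance gene driven by streptokinase promoter and grows in 40 µg/ml kanamycin; loss of luminescence reflects streptokinase promoter inhibition or plain growth inhibition; 0% = median of DMSO wells and 100% = positive control at its reference dose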
Beta apoptosis – blocks beta cell apoptosis; 0.8% of 300,000 active; protection from apoptosis, % (test concentration not listed); INS-1E cytokine-induced death, ATP luminescence, 48 h; percent of positive-control rescue, neutral wells zero;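 active means Every replicate reaches about 75%, or at least half do and their mean reaches it too, limit read from the data; inconclusive means At least half of replicates reach the limit but their mean does not; inactive means Under half of replicates reach the limit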;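 further: 0% = cytokine-treated negative control wells and 100% = positive control rescue; higher means more ATP so stronger rescue from cytokine killing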
Lmaj promast – inhibitors of Leishmania major promastigote growth. inhibition, % at 10 µM. 9% of 200,000 active. Leishmania major promastigotes, resazurin fluorescence viability; in the data active means inhibition above about 50%;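 further: promastigotes grown with compound for 44 hours at 28 °C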
CSC inhib – blocks cancer stem cells | 1.1% of 300,000 active | inhibition, % at 7.5 µM | AID 2717 | cancer stem cell-like cells viability, luminescence; in the data active means inhibition above about 75%; inconclusive means no clear call, values can overlap the other calls; tested in HMLE shEcad cells
Mdm2 MdmX conf – human Mdm2/MdmX binding inhibition, confirmed; 55% of 10,000 active; luminescent assay; inhibition, % at 8 µM; shares compounds with Mdm2-MdmX inh; AID 489028; in the data active means inhibition above about 40%
FLuc counter – full-length luciferase inhibition in Mdm2/MdmX counter-screen; shares compounds with Mdm2-MdmX inh; SaOS-2 full-length luciferase counterscreen, luminescence; inhibition, % at 8 µM; 77% of 6,200 active; AID 504607;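 active means mean inhibition at 8 µM reaching about 37%, which flags the compound as non-specific, limit read from the data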;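 further: p53-null SaOS-2 cells with luciferase driven by a doxycycline-inducible promoter; compound on cells about two nights before reading with doxycycline added after day one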
Active calls of the source: *; ? = inconclusive; · = no result shown.

SMILES | Mdm2-MdmX inh | T cruzi inh | SKKanGAS inh | Beta apoptosis | Lmaj promast | CSC inhib | Mdm2 MdmX conf | FLuc counter
CC(C)c1ccc(N2CC(C)(C)C2=O)cc1 | -12 | -18 | 7 | 1 | -8 | 8 | · | ·
CCOC(=O)CCCNC(=O)CN1CCC(c2nc3ccccc3s2)CC1 | -4 | 21 | -8 | 0 | · | · | · | ·
CN(C)c1ccc(/C=C2\SC(N3CCCCC3)=NC2=O)cc1 | 30 | 19 | -7 | · | · | -7 | · | ·
COc1ccccc1C1c2ccc3ccccc3c2Oc2ncn(CCCO)c(=N)c21 (centres undefined) | 74* | 41 | 3 | 13 | · | 17 | 43* | 61*
CC[C@@H](C)C(NC(=O)OC(C)(C)C)c1cn([C@@H](Cc2cc3ccccc3[nH]2)C(=O)N2CCN(C(=O)OC(C)(C)C)CC2)nn1 (some centres undefined) | 24 | 21 | 11 | 3 | -1 | -15 | · | ·
Cc1ccc2c(CN3CCOCC3)cc(=O)oc2c1C | 6 | 0 | -5 | 3 | · | 7 | · | ·
O=C1CC(c2cc(-c3ccccc3)no2)C1 | -17 | -16 | -4 | -3 | · | -7 | · | ·
CCN1C(=O)CSc2ccc(C(=O)NC3CCCCC3)cc21 | -1 | 12 | 6 | 3 | 1 | 1 | · | ·
CC(=O)Oc1ccc(/C=C(\NC(=O)c2ccco2)C(=O)NCc2ccco2)cc1 | -5 | -13 | -2 | 1 | · | -8 | · | ·
N#C/C(=C/c1ccc(Br)o1)C(N)=S | 76* | 4 | 4 | 4 | · | 40 | 43* | 64*
CC(=O)c1cc(-c2ccccc2)n(CCC(=O)NC2CCCC2)c1C | 11 | -7 | 6 | 0 | 0 | -3 | · | ·
Cc1ccc(NC(=O)C(=O)NCc2ccc(/C=C(/C#N)C(=O)NCc3cccnc3)o2)cc1C | 28 | -6 | 8 | · | -1 | -8 | · | ·
Cc1ccc(S(=O)(=O)c2nc(S(C)(=O)=O)sc2N2CCC(O)CC2)cc1 | 20 | ? | 5 | -5 | · | -22 | · | ·
N#Cc1ccccc1CSc1nc2ccsc2c(=O)n1Cc1ccccn1 | 3 | 11 | 5 | 6 | 43 | · | · | ·
COc1cccc2cc(C(C)N(CCCN3CCOCC3)C(=S)Nc3ccccc3C)oc12 (centres undefined) | -6 | 6 | -4 | -7 | 40 | 3 | · | ·
O=C(CCn1nc(-c2ccccc2)c2ccccc2c1=O)NN1CCOCC1 | 17 | -8 | -10 | -1 | -2 | -9 | · | ·
Cc1ccc2[nH]c(C(=O)N/N=C/c3ccccc3O)c(C)c2c1 | 59* | 70* | 101* | 86* | · | 38 | 78* | 25
Cc1nnc(SC(=O)N2c3ccccc3Sc3ccccc32)s1 | 97* | 8 | -5 | -12 | 63* | 53 | 98* | 52*
Oc1cc(Nc2cccnc2)cc2cccnc12 | 66* | · | · | 9 | · | · | 12 | ·
COc1ccc(OCCSc2nnc(C)n2-c2ccccc2)cc1 | 16 | 5 | -2 | · | -2 | 4 | · | ·
COc1cc(/C=N/Nc2snc(SC)c2C#N)cc(OC)c1OC | 70* | -10 | -7 | 35 | 0 | -17 | 73* | 43*
COc1cccc(F)c1C(C[N+](=O)[O-])c1c(N)n(C)c(=O)n(C)c1=O (centres undefined) | 95* | -2 | -5 | 97* | · | 71 | 45* | 36*
COc1cc(OC)c(OC)cc1/C=N/Nc1ncnc2c1[nH]c1ccccc12 | 84* | 7 | 1 | 12 | 61* | 25 | 55* | 12
Cc1ccc(S(=O)(=O)c2nc(S(C)(=O)=O)sc2N2CCCCC2C)cc1 (centres undefined) | 57* | 9 | 4 | 0 | · | -7 | 41* | 40*
CC(=O)NCc1ccc(S(=O)(=O)N2CCN(S(=O)(=O)c3ccc4ccccc4c3)CC2)cc1 | 63* | · | · | · | · | · | 34 | ·
SMILES | Mdm2-MdmX inh | T cruzi inh | SKKanGAS inh | Beta apoptosis | Lmaj promast | CSC inhib | Mdm2 MdmX conf | FLuc counter
O=C(C1CCN(Cc2ccccc2)CC1)N1CCN(C/C=C/c2ccccc2)CC1 | 22 | -14 | 0 | 1 | 29 | -5 | · | ·
CC(C)c1nc2cc(C(=O)N3CCNC(=O)C3c3ccc(F)cc3)ccc2o1 (centres undefined) | 21 | 0 | 4 | -6 | · | -1 | · | ·
Cc1cc(C(=O)Nc2ccccc2)oc(=O)c1 | -18 | -6 | -5 | 3 | · | -3 | · | ·
CCCCc1cc(C(=O)Cc2ccccn2)c(O)cc1O | 6 | -7 | 10 | -2 | · | -8 | · | ·
O=C(CCCOc1ccc(Cl)cc1Cl)N/N=C/c1ccccc1O | 76* | 0 | 33 | -4 | 44 | 168* | 82* | 22
CCOC(=O)C1(Nc2nccs2)Sc2ccccc2NC1=O (centres undefined) | 57* | -5 | -19 | -2 | 9 | 52 | 62* | 58*
CC1=NNC(=O)/C1=C\c1cn(-c2ccccc2)nc1-c1ccc(Cl)cc1 | 100* | 48 | 66* | 107* | 101* | 102* | 47* | 3
Cc1ccccc1N(Cc1cc(=O)[nH]c2ccccc12)C(=O)CCl | 96* | 11 | 1 | -21 | · | 22 | 73* | 58*
CCOC(=O)/C(=C\c1cccc(O)c1)c1nc2sc(C)c(C)c2c(=O)[nH]1 | 82* | -10 | 41 | -27 | 99* | 60 | 35 | 27
COc1ccc2c(c1)c1nc3ccccc3nc1n2CC(=O)OC(C)C | 58* | 3 | 0 | 20 | 6 | -9 | 16 | ·
Brc1ccc(C2=Nn3c(nnc3-c3n[nH]c4c3CCC4)SC2)cc1 | 80* | 7 | 9 | 9 | 59* | 69 | 80* | 73*
COC(=O)C1=C(C)N(Cc2ccccc2)C(=NCc2cc(OC)c(OC)c(OC)c2)N[C@H]1c1ccc(Br)cc1 | 69* | · | · | -3 | · | 26 | 22 | ·
Cc1ccc(S(=O)(=O)N2CCOC23CCN(C(=O)c2ccccc2Br)CC3)cc1 | 10 | 11 | 7 | -8 | · | -3 | · | ·
